ChEMBL document CHEMBL3616442, “Unconventional Knoevenagel-type indoles: Synthesis and cell-based studies for the identification of pro-apoptotic agents” (Eur J Med Chem, 2015)

Assays:
MT4 = assay: Antiproliferative activity against human MT4 cells after 96 hrs by MTT assay; assay type: functional, cell-based; conditions: MT4, 96 h
How it was run: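 Exponentially growing MT-4 cells (CD4+ human T-cells carrying integrated HTLV-1 genome), seeded at 1×10^5 cells/mL in RPMI-1640 with 10% FCS and antibiotics. Serial dilutions of compound (DMSO stock 100 mM, diluted in medium), 37 °C, 5% CO₂, 96 h. Viability read by MTT. 50% inhibition versus untreated controls by linear regression. Mean ± SD of three independent determinations.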

CCRF-CEM = assay: Growth inhibition of human CCRF-CEM cells after 48 hrs by sulforhodamine B assay; assay type: functional
How it was run: (§1)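 NCI 60-cell-line screen. Compounds tested at five 10-fold dilutions from 10^-4 to 10^-8 M. Cells exposed for the last 48 h of a 72 h incubation, growth estimated by sulforhodamine B protein assay. GI50 is the concentration giving 50% growth inhibition. Values beyond the tested range are expressed as greater or lesser than the extreme concentration.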

[1] = Growth inhibition of human RPMI8226 cells after 48 hrs by sulforhodamine B assay; assay type: functional; conditions: RPMI-8226, 48 h
A549 = assay: Growth inhibition of human A549 cells after 48 hrs by sulforhodamine B assay; assay type: functional; conditions: A549, 48 h; how it was run: as §1
[2] = Growth inhibition of human EKVX cells after 48 hrs by sulforhodamine B assay; assay type: functional; how it was run: as §1
HOP-62 = assay: Growth inhibition of human HOP62 cells after 48 hrs by sulforhodamine B assay; assay type: functional; conditions: HOP-62, 48 h; how it was run: as §1
[3] = Growth inhibition of human HOP92 cells after 48 hrs by sulforhodamine B assay; assay type: functional; conditions: HOP-92, 48 h; how it was run: as §1
NCI-H226 = assay: Growth inhibition of human NCI-H226 cells after 48 hrs by sulforhodamine B assay; assay type: functional; conditions: NCI-H226, 48 h; how it was run: as §1
NCI-H23 = assay: Growth inhibition of human NCI-H23 cells after 48 hrs by sulforhodamine B assay; assay type: functional; conditions: NCI-H23, 48 h; how it was run: as §1
NCI-H322M = assay: Growth inhibition of human NCI-H322M cells after 48 hrs by sulforhodamine B assay; assay type: functional; how it was run: as §1
NCI-H460 = assay: Growth inhibition of human NCI-H460 cells after 48 hrs by sulforhodamine B assay; assay type: functional; conditions: NCI-H460, 48 h; how it was run: as §1
NCI-H522 = assay: Growth inhibition of human NCI-H522 cells after 48 hrs by sulforhodamine B assay; assay type: functional; conditions: NCI-H522, 48 h; how it was run: as §1
[4] = Growth inhibition of human COLO205 cells after 48 hrs by sulforhodamine B assay; assay type: functional; conditions: COLO 205, 48 h; how it was run: as §1
[5] = Growth inhibition of human HCC2998 cells after 48 hrs by sulforhodamine B assay; assay type: functional; conditions: HCC 2998, 48 h; how it was run: as §1
HCT-116 = assay: Growth inhibition of human HCT116 cells after 48 hrs by sulforhodamine B assay; assay type: functional; conditions: HCT-116, 48 h; how it was run: as §1
HCT-15 = assay: Growth inhibition of human HCT15 cells after 48 hrs by sulforhodamine B assay; assay type: functional; conditions: HCT-15, 48 h; how it was run: as §1
HT-29 = assay: Growth inhibition of human HT-29 cells after 48 hrs by sulforhodamine B assay; assay type: functional; conditions: HT-29, 48 h; how it was run: as §1
KM12 = assay: Growth inhibition of human KM12 cells after 48 hrs by sulforhodamine B assay; assay type: functional; conditions: KM12, 48 h; how it was run: as §1
SW-620 = assay: Growth inhibition of human SW620 cells after 48 hrs by sulforhodamine B assay; assay type: functional; conditions: SW-620, 48 h
SF-268 = assay: Growth inhibition of human SF268 cells after 48 hrs by sulforhodamine B assay; assay type: functional; conditions: SF-268, 48 h
[6] = Growth inhibition of human SF295 cells after 48 hrs by sulforhodamine B assay; assay type: functional; conditions: SF-295, 48 h
[7] = Growth inhibition of human SF539 cells after 48 hrs by sulforhodamine B assay; assay type: functional; conditions: SF-539, 48 h
SNB-19 = assay: Growth inhibition of human SNB19 cells after 48 hrs by sulforhodamine B assay; assay type: functional; conditions: SNB-19, 48 h
SNB-75 = assay: Growth inhibition of human SNB75 cells after 48 hrs by sulforhodamine B assay; assay type: functional; conditions: SNB-75, 48 h
U-251 = assay: Growth inhibition of human U251 cells after 48 hrs by sulforhodamine B assay; assay type: functional; conditions: U-251, 48 h
[8] = Growth inhibition of human LOXIMVI cells after 48 hrs by sulforhodamine B assay; assay type: functional; conditions: LOX IMVI; how it was run: as §1
Malme-3M = assay: Growth inhibition of human MALME-3M cells after 48 hrs by sulforhodamine B assay; assay type: functional; how it was run: as §1
M14 = assay: Growth inhibition of human M14 cells after 48 hrs by sulforhodamine B assay; assay type: functional; conditions: M14, 48 h; how it was run: as §1
MDA-MB-435 = assay: Growth inhibition of human MDA-MB-435 cells after 48 hrs by sulforhodamine B assay; assay type: functional; conditions: MDA-MB-435, 48 h; how it was run: as §1
SK-MEL-2 = assay: Growth inhibition of human SK-MEL-2 cells after 48 hrs by sulforhodamine B assay; assay type: functional; conditions: SK-MEL-2, 48 h
SK-MEL-28 = assay: Growth inhibition of human SK-MEL-28 cells after 48 hrs by sulforhodamine B assay; assay type: functional; conditions: SK-MEL-28, 48 h
UACC-257 = assay: Growth inhibition of human UACC257 cells after 48 hrs by sulforhodamine B assay; assay type: functional; conditions: UACC-257, 48 h
UACC-62 = assay: Growth inhibition of human UACC62 cells after 48 hrs by sulforhodamine B assay; assay type: functional; conditions: UACC-62, 48 h
IGROV-1 = assay: Growth inhibition of human IGROV1 cells after 48 hrs by sulforhodamine B assay; assay type: functional; conditions: IGROV-1, 48 h; how it was run: as §1
OVCAR-3 = assay: Growth inhibition of human OVCAR3 cells after 48 hrs by sulforhodamine B assay; assay type: functional; conditions: OVCAR-3, 48 h; how it was run: as §1
OVCAR-4 = assay: Growth inhibition of human OVCAR4 cells after 48 hrs by sulforhodamine B assay; assay type: functional; conditions: OVCAR-4, 48 h; how it was run: as §1
OVCAR-8 = assay: Growth inhibition of human OVCAR8 cells after 48 hrs by sulforhodamine B assay; assay type: functional; conditions: OVCAR-8, 48 h
[9] = Growth inhibition of human NCI-ADR-RES cells after 48 hrs by sulforhodamine B assay; assay type: functional; how it was run: as §1
SK-OV-3 = assay: Growth inhibition of human SKOV3 cells after 48 hrs by sulforhodamine B assay; assay type: functional; conditions: SK-OV-3, 48 h
786-0 = assay: Growth inhibition of human 786-0 cells after 48 hrs by sulforhodamine B assay; assay type: functional; conditions: 786-0, 48 h; how it was run: as §1
A498 = assay: Growth inhibition of human A498 cells after 48 hrs by sulforhodamine B assay; assay type: functional; conditions: A498, 48 h; how it was run: as §1
ACHN = assay: Growth inhibition of human ACHN cells after 48 hrs by sulforhodamine B assay; assay type: functional; how it was run: as §1
CAKI-1 = assay: Growth inhibition of human CAKI-1 cells after 48 hrs by sulforhodamine B assay; assay type: functional; conditions: CAKI-1, 48 h; how it was run: as §1
[10] = Growth inhibition of human RXF393 cells after 48 hrs by sulforhodamine B assay; assay type: functional; conditions: RXF 393, 48 h
SN12C = assay: Growth inhibition of human SN12C cells after 48 hrs by sulforhodamine B assay; assay type: functional
TK-10 = assay: Growth inhibition of human TK10 cells after 48 hrs by sulforhodamine B assay; assay type: functional; conditions: TK-10, 48 h
UO-31 = assay: Growth inhibition of human UO31 cells after 48 hrs by sulforhodamine B assay; assay type: functional; conditions: UO-31, 48 h
PC-3 = assay: Growth inhibition of human PC3 cells after 48 hrs by sulforhodamine B assay; assay type: functional; conditions: PC-3, 48 h
DU-145 = assay: Growth inhibition of human DU145 cells after 48 hrs by sulforhodamine B assay; assay type: functional; conditions: DU-145, 48 h; how it was run: as §1
MCF7 = assay: Growth inhibition of human MCF7 cells after 48 hrs by sulforhodamine B assay; assay type: functional; conditions: MCF7, 48 h; how it was run: as §1
MDA-MB-231 = assay: Growth inhibition of human MDA-MB-231 cells after 48 hrs by sulforhodamine B assay; assay type: functional; conditions: MDA-MB-231, 48 h; how it was run: as §1
[11] = Growth inhibition of human Hs 578T cells after 48 hrs by sulforhodamine B assay; assay type: functional; how it was run: as §1
[12] = Growth inhibition of human BT549 cells after 48 hrs by sulforhodamine B assay; assay type: functional; conditions: BT-549, 48 h; how it was run: as §1
T47D = assay: Growth inhibition of human T47D cells after 48 hrs by sulforhodamine B assay; assay type: functional
MDA-MB-468 = assay: Growth inhibition of human MDA-MB-468 cells after 48 hrs by sulforhodamine B assay; assay type: functional; conditions: MDA-MB-468, 48 h; how it was run: as §1

N#C/C(=C\c1c(-c2ccccc2)[nH]c2ccccc12)C(=O)c1ccccc1
EC50 (MT4): 0.5 µM | GI50 (CCRF-CEM): 7.3 µM | GI50 [1]: 2.4 µM | GI50 (A549): 7.6 µM | GI50 [2]: 10 µM | GI50 (HOP-62): 16.3 µM | GI50 [3]: 4.5 µM | GI50 (NCI-H226): 6.8 µM | GI50 (NCI-H23): 16 µM | GI50 (NCI-H322M): 3.8 µM | GI50 (NCI-H460): 4.5 µM | GI50 (NCI-H522): 4 µM | GI50 [4]: 5 µM | GI50 [5]: 14.5 µM | GI50 (HCT-116): 5.3 µM | GI50 (HCT-15): 3.5 µM | GI50 (HT-29): 3.4 µM | GI50 (KM12): 2 µM | GI50 (SW-620): 3 µM | GI50 (SF-268): 5.7 µM | GI50 [6]: 3 µM | GI50 [7]: 6 µM | GI50 (SNB-19): 16.8 µM | GI50 (SNB-75): 3.2 µM | GI50 (U-251): 4.7 µM | GI50 [8]: 7.4 µM | GI50 (Malme-3M): 12.3 µM | GI50 (M14): 4.8 µM | GI50 (MDA-MB-435): 0.37 µM | GI50 (SK-MEL-2): 35.2 µM | GI50 (SK-MEL-28): 12 µM | GI50 (UACC-257): 10.9 µM | GI50 (UACC-62): 3.6 µM | GI50 (IGROV-1): 2.5 µM | GI50 (OVCAR-3): 2.4 µM | GI50 (OVCAR-4): 65.3 µM | GI50 (OVCAR-8): 2.2 µM | GI50 [9]: 3.1 µM | GI50 (SK-OV-3): 15.2 µM | GI50 (786-0): 16.5 µM | GI50 (A498): 15.3 µM | GI50 (ACHN): 7.2 µM | GI50 (CAKI-1): 2.5 µM | GI50 [10]: 9.6 µM | GI50 (SN12C): 5.7 µM | GI50 (TK-10): 11.1 µM | GI50 (UO-31): 30.5 µM | GI50 (PC-3): 3.5 µM | GI50 (DU-145): 5.2 µM | GI50 (MCF7): 4 µM | GI50 (MDA-MB-231): 13.2 µM | GI50 [11]: 6.3 µM | GI50 [12]: 3 µM | GI50 (T47D): 5.3 µM | GI50 (MDA-MB-468): 5.6 µM
